STAT3 act: STAT3 signaling activation | U3A cells, IL-6 STAT3-luciferase reporter, luminescence; 100% = signal with IL-6 EC80 alone | activation (% of control), % at 5.6 µM | 190,000 tested, 0.91% active | AID 871;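 active = activation above the screen-wide mean of compound activation plus 3 SD, cut at about 130% in these data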;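 note: 0% = background luminescence of wells with medium and substrate only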
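Material: STAT1-lacking human U3A cells, STAT3 luciferase reporter | Benchmarks: IL-6-only wells as 100% reference | Probe or stimulus: IL-6 (33 ng/mL) | Timing: Compound 1 h, then IL-6 6 h at 37 °C | Detection: Luminescence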
STAT1 blocker: reduces IFN-gamma driven STAT1 reporter signal; NIH 3T3 STAT1-luciferase reporter, luminescence; inhibition, % at 5.5 µM; AID 920; 200,000 tested, 0.35% active;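 active = inhibition above a set limit, the mean inhibition across all tested compounds plus 3 SD, cut at about 34% in these data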;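 note: 0% = IFN-gamma with DMSO and 100% = IFN-gamma with 300 µM nifuroxazide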
PPC-1+TRAIL kill: PPC-1 cancer cell killing with TRAIL present; PPC-1 cells + TRAIL, ATPLite viability luminescence; cell killing (% activity), % at 4 µM or 5 µM; 220,000 tested, 0.41% active;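 active = cell killing above 50% in the first pass at 4 µM, then a duplicate retest at 5 µM averaging 50% or more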;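 note: plate controls were cells with TRAIL plus DMSO for no effect and medium-only wells lacking cells for full effect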
HSP90 inh: HSP90 refolding inhibition in rabbit reticulocyte lysate; inhibition, % at 5.6 µM; AID 1789; luciferase refolding luminescence, 3 h; 290,000 tested, 0.91% active;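 active = inhibition above the screen-wide mean plus 3 SD, computed separately per campaign, cut at about 16% in these data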;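 note: 0% = DMSO wells and 100% = 60 µM geldanamycin wells; inhibitors lower the luminescence because luciferase stays unfolded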
STAT3 inh: STAT3 signaling inhibition | inhibition, % at 5.5 µM | U3A cells, IL-6 STAT3-luciferase reporter, luminescence; host cell line lacks STAT1 | 190,000 tested, 0.89% active;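 active = inhibition above the mean inhibition across all screened compounds plus 3 SD, cut at about 44% in these data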;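 note: 0% = DMSO only wells and 100% = 100 µM nifuroxazide control wells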
TRAIL sens C8: sensitizes caspase-8 expressing cells to TRAIL. AID 624354. 360,000 tested, 1% active. NB7+C8 cells + TRAIL, ATPlite viability luminescence. inhibition (viability loss, TRAIL sensitization), % at 10 µM;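 active = compounds causing at least 50% loss of cell viability in the single-dose screen, relative to plate controls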
HSP90 confirm: HSP90 inhibition, confirmation assay | shares compounds with HSP90 inh | rabbit reticulocyte lysate, luciferase refolding luminescence, 3 h | inhibition, % at 5.9 µM | 2,300 tested, 64% active; in the data active = inhibition above about 18%;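 note: 0% = vehicle wells and 100% = reference inhibitor wells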
luciferase ctr: firefly luciferase inhibition, HSP90 counter-screen | purified native firefly luciferase, luminescence | 2,300 tested, 48% active | shares compounds with HSP90 inh | inhibition, % at 5.9 µM;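 active = inhibition above the mean inhibition of all tested sample wells plus 3 SD, cut at about 10% in these data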;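 note: 0% = DMSO with luciferase and 100% = wells lacking luciferase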
Target sequence (P08659 whole entry, looked up): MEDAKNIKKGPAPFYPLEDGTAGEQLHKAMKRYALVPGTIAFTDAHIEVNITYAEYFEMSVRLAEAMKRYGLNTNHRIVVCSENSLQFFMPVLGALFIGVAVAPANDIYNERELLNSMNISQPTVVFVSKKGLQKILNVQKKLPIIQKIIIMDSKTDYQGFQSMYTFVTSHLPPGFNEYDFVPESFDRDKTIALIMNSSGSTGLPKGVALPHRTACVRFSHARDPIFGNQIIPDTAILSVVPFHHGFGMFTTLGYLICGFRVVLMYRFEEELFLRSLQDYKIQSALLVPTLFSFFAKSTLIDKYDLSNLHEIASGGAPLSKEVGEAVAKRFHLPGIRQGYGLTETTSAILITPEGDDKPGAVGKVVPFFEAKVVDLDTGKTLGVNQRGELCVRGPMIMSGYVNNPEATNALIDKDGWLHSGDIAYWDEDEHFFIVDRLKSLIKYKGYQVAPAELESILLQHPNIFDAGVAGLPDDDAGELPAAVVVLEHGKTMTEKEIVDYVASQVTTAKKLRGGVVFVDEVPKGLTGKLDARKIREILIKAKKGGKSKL
* = called active by the depositor. Hits are enriched below; roughly 2.3% of the tested compounds scored in any of these assays.

How did Cc1ccc(NC(=O)c2ccc3ncsc3c2)cc1S(=O)(=O)N(C)C do in these assays?
PPC-1+TRAIL kill: 18; HSP90 inh: 19*; HSP90 confirm: 24*; luciferase ctr: 20*

How did CC(=O)Nc1nonc1-c1nc2ccccc2n1CC1CC1 do in these assays?
STAT3 act: 85; STAT1 blocker: 12; PPC-1+TRAIL kill: 2; HSP90 inh: 5; STAT3 inh: 22; TRAIL sens C8: 16

How did CC(C)(C)NC(=O)CN(c1cccc([N+](=O)[O-])c1)S(=O)(=O)c1ccccc1 do in these assays?
STAT3 act: 108; STAT1 blocker: -6; PPC-1+TRAIL kill: 10; HSP90 inh: 23*; STAT3 inh: -7; TRAIL sens C8: 30; HSP90 confirm: -10; luciferase ctr: -10

What do the screens show for `CN(C)C(=O)CSc1cnc2ccccc2n1`?
STAT3 act: 108; STAT1 blocker: -4; PPC-1+TRAIL kill: 16; HSP90 inh: -1; STAT3 inh: -6; TRAIL sens C8: -3

What do the screens show for `Cc1ccc(CN2CCC(Oc3cccc(C(=O)N(C)CCN(C)C)c3)CC2)cc1C`?
HSP90 inh: -1; TRAIL sens C8: 7

Results for COC(=O)c1cc2occc2n1Cc1nc(-c2cccc(Cl)c2)oc1C ?
STAT3 act: 104; STAT1 blocker: -4; PPC-1+TRAIL kill: 14; HSP90 inh: 4; STAT3 inh: -5; TRAIL sens C8: 3

How did CCOC(=O)c1sc(NC(=O)C(CC)Sc2nnc3c4ccccc4n(C(C)C)c3n2)nc1C (centres undefined) do in these assays?
STAT3 act: 103; STAT1 blocker: 2; PPC-1+TRAIL kill: 0; HSP90 inh: -2; STAT3 inh: 6; TRAIL sens C8: 42

How did Cc1ccccc1Cn1nnc(-c2cccc(C(=O)O)c2)n1 do in these assays?
STAT3 act: 82; STAT1 blocker: -1; PPC-1+TRAIL kill: 41; HSP90 inh: 38*; STAT3 inh: 24; TRAIL sens C8: -7; HSP90 confirm: 54*; luciferase ctr: 66*

Results for CC(=O)Nc1ccc(N2N=C(C)C(N=Nc3ccccc3)C2=O)cc1 (centres undefined) ?
STAT3 act: 100; STAT1 blocker: -16; PPC-1+TRAIL kill: 2; HSP90 inh: 0; STAT3 inh: -2; TRAIL sens C8: -1

Results for CC1(C)Cc2nc3sc4c(SCC(=O)NCc5ccccc5)ncnc4c3cc2CO1 ?
STAT3 act: 111; STAT1 blocker: -34; PPC-1+TRAIL kill: 13; HSP90 inh: 3; STAT3 inh: -13; TRAIL sens C8: 20

Results for Cc1ccc(-c2nc3ccccc3s2)cc1S(=O)(=O)N1CCCC1 ?
STAT3 act: 85; STAT1 blocker: -12; PPC-1+TRAIL kill: 0; HSP90 inh: 2; STAT3 inh: 23; TRAIL sens C8: 1

Results for c1ccc2c(c1)CC1(CCCC1)n1nnnc1-2 ?
STAT3 act: 98; STAT1 blocker: -1; PPC-1+TRAIL kill: -15; HSP90 inh: 18*; STAT3 inh: 8; TRAIL sens C8: -2; HSP90 confirm: 0; luciferase ctr: -4

Results for CC(=O)NC(c1ccccc1)c1cc(Cl)c2cccnc2c1O (centres undefined) ?
HSP90 inh: 18*; TRAIL sens C8: 19; HSP90 confirm: 15; luciferase ctr: -2

Results for COc1ccccc1-c1ccc(C(=O)O)o1 ?
STAT3 act: 104; STAT1 blocker: 1; PPC-1+TRAIL kill: -13; HSP90 inh: 46*; STAT3 inh: 2; TRAIL sens C8: -4; HSP90 confirm: 54*; luciferase ctr: -14

Results for Cc1cc(Oc2ccc(-c3ccccc3)cc2)n2ncnc2n1 ?
STAT3 act: 103; STAT1 blocker: -5; PPC-1+TRAIL kill: 17; HSP90 inh: 7; STAT3 inh: 0; TRAIL sens C8: -5

How did O=C1c2cc(F)ccc2-n2c1nc1ccccc1c2=O do in these assays?
HSP90 inh: 73*; TRAIL sens C8: 55*; HSP90 confirm: 68*; luciferase ctr: -5

Results for O=C(COC(=O)c1nsc(Cl)c1Cl)NC1CCCC1 ?
HSP90 inh: 23*; TRAIL sens C8: -6; HSP90 confirm: -5; luciferase ctr: -14

Results for Cc1nc2ccccc2n1CCOc1ccc(F)cc1 ?
HSP90 inh: 0; TRAIL sens C8: -15

How did Cc1ccc(-c2ccccc2NC(=O)CS(=O)CC(=O)Nc2ccc(C)c(Cl)c2)o1 (centres undefined) do in these assays?
HSP90 inh: 0; TRAIL sens C8: 1

What do the screens show for `COc1ccc(OCC(=O)N/N=C(\C)c2ccc(OC)cc2)cc1`?
STAT3 act: 110; STAT1 blocker: 3; PPC-1+TRAIL kill: 10; HSP90 inh: 0; STAT3 inh: -11; TRAIL sens C8: 2

How did O=C(NCCC1=CCCCC1)c1ccc([N+](=O)[O-])cc1 do in these assays?
STAT3 act: 91; STAT1 blocker: -57; PPC-1+TRAIL kill: 10; HSP90 inh: 13; STAT3 inh: 13; TRAIL sens C8: 29

How did COCCNC(=O)C(=O)NCCN1CCNCC1 do in these assays?
STAT3 act: 98; STAT1 blocker: 0; PPC-1+TRAIL kill: 7; HSP90 inh: 34*; STAT3 inh: 4; TRAIL sens C8: -3; HSP90 confirm: -2; luciferase ctr: -8

How did CC(=O)c1ccc(N/C=C/C(=O)c2ccc(Br)cc2)cc1 do in these assays?
HSP90 inh: -2; TRAIL sens C8: 4

Results for O=C(OCc1cc2ccccc2[nH]c1=O)C1CCCCC1 ?
STAT3 act: 98; STAT1 blocker: 7; PPC-1+TRAIL kill: 7; HSP90 inh: -2; STAT3 inh: 6; TRAIL sens C8: 2

Results for COC(=O)c1cc(S(=O)(=O)NCC2CCN(Cc3ccc(F)cc3)CC2)cn1C ?
HSP90 inh: -1; TRAIL sens C8: 5

Results for COc1ccc(C(=O)Nc2nc3ccccc3[nH]2)cc1 ?
HSP90 inh: 74*; TRAIL sens C8: 91*; HSP90 confirm: 86*; luciferase ctr: 80*

Results for COc1ccc(/C=N/N=C2/NC(=O)CC(C(=O)O)S2)cc1 (centres undefined) ?
STAT3 act: 91; STAT1 blocker: 4; PPC-1+TRAIL kill: 21; HSP90 inh: 23*; STAT3 inh: 13; TRAIL sens C8: -6; HSP90 confirm: 36*; luciferase ctr: -15

What do the screens show for `CC(=O)c1sc(NC(=O)c2ccc(C(C)(C)C)cc2)nc1C`?
STAT3 act: 80; STAT1 blocker: -34; PPC-1+TRAIL kill: 27; HSP90 inh: 30*; STAT3 inh: 29; TRAIL sens C8: 55*; HSP90 confirm: 9; luciferase ctr: -5

Results for CN(C)c1ccc(C(=O)Nc2nc3c(s2)CCCC3)cc1 ?
STAT3 act: 71; STAT1 blocker: -21; PPC-1+TRAIL kill: 39; HSP90 inh: 27*; STAT3 inh: 40; TRAIL sens C8: 55*; HSP90 confirm: 59*; luciferase ctr: 58*

What do the screens show for `O=C1CN(C(=O)CNCc2ccc(Cl)cc2)c2ccccc2N1`?
PPC-1+TRAIL kill: 13; HSP90 inh: 25*; TRAIL sens C8: 5; HSP90 confirm: -13; luciferase ctr: -11

How did O=C(N/N=C/c1cc2c(cc1Cl)OCO2)c1ccc2c(c1)OCCO2 do in these assays?
PPC-1+TRAIL kill: 8; HSP90 inh: -1; TRAIL sens C8: 6

High-throughput results as filed in PubChem.
